From ChEMBL document CHEMBL4706649, “Design, synthesis and biological evaluation of new benzoxazolone/benzothiazolone derivatives as multi-target agents against Alzheimer's disease” (Eur J Med Chem, 2021)
The source made the active and inactive calls. The calls are words filed in the database; no cut-off is given here.

How the values were obtained:
Homo sapiens [1] = species: Homo sapiens; experiment: Reversible inhibition of recombinant human BChE assessed as residual activity at 0.1 times IC50 using butyrylthiocholine iodide as substrate preincubated for 30 mins followed by 100-fold dilution in presence of substrate and measured after 15 mins by Ellman's method relative to control; settings: time 45.0 min
Homo sapiens [2] = species: Homo sapiens; experiment: Reversible inhibition of recombinant human BChE assessed as residual activity at IC50 using butyrylthiocholine iodide as substrate preincubated for 30 mins followed by 100-fold dilution in presence of substrate and measured after 15 mins by Ellman's method relative to control; settings: time 45.0 min
THP-1 [3] = experiment: Antiinflammatory activity in LPS-induced human THP-1 cells assessed as reduction in IL1beta release at 10 uM peincubated for 1 hr followed by LPS stimulation and measured after 24 hrs by EIA; type: functional, cell-based; settings: time 25.0 hrs
Method in brief: (§1)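 THP-1 cells grown in RPMI 1640 with 10% FCS, penicillin and streptomycin at 37 °C, 5% CO2, then plated overnight at 4×10⁴ cells/well. Test compound added 1 h before 100 ng/ml E. coli O111:B4 LPS; 24 h incubation. Untreated and LPS-only controls. […]; cytokine read by EIA at 450 nm against a standard curve. At least triplicate.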

THP-1 [4] = experiment: Antiinflammatory activity in LPS-induced human THP-1 cells assessed as reduction in IL6 release at 10 uM peincubated for 1 hr followed by LPS stimulation and measured after 24 hrs by EIA; type: functional, cell-based; settings: time 25.0 hrs; method in brief: as §1
THP-1 [5] = experiment: Antiinflammatory activity in LPS-induced human THP-1 cells assessed as reduction in TNFalpha release at 10 uM peincubated for 1 hr followed by LPS stimulation and measured after 24 hrs by EIA; type: functional, cell-based; settings: time 25.0 hrs; method in brief: as §1
THP-1 [6] = experiment: Antiinflammatory activity in LPS-induced human THP-1 cells assessed as reduction in nitric oxide release at 10 uM peincubated for 1 hr followed by LPS stimulation and measured after 24 hrs by ELISA; type: functional, cell-based; settings: time 25.0 hrs
Method in brief: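 THP-1 cells plated overnight at 4×10⁴ cells/well, given test compound 1 h before 100 ng/ml LPS (E. coli O111:B4), then incubated 24 h. Cell-free supernatants stored at −20 °C, then NO measured by ELISA kit (sensitivity 1,12 […]) from a standard curve. Untreated cells as negative control, LPS-only as positive control. At least triplicate.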

[7] = molecular target: Acetylcholinesterase (Electrophorus electricus) (UniProt O42275); experiment: Inhibition of electric eel AChE at 100 uM using acetylthiocholine iodide as substrate preincubated for 10 mins followed by substrate addition and measured for 10 mins by Ellman's method relative to control; settings: time 20.0 min
Method in brief: (§2)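 Ellman single-concentration screen in 50 mM Tris-HCl pH 8.0 with DTNB (6.8 mM stock) and 1% DMSO. Enzyme solution 0.4 U/mL AChE or 0.8 U/mL BChE. Compound and enzyme preincubated 10 min at 25 °C, then ATI (10 mM stock) or BTI (30 mM stock) added. A412 followed for 10 min, blank-subtracted, % inhibition versus no-compound control. Triplicate.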

[8] = molecular target: Cholinesterase (Equus caballus) (UniProt P81908); experiment: Inhibition of equine serum BChE at 100 uM using butyrylthiocholine iodide as substrate preincubated for 10 mins followed by substrate addition and measured for 10 mins by Ellman's method relative to control; settings: time 20.0 min; method in brief: as §2
Cholinesterase [9] = molecular target: Cholinesterase (Equus caballus, UniProt P81908); experiment: Inhibition of equine serum BChE using butyrylthiocholine iodide as substrate preincubated for 10 mins followed by substrate addition and measured for 10 mins by Ellman's method
Method in brief: (§3)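 BChE (0.8 U/mL solution) preincubated with inhibitor 10 min at 25 °C in Tris-HCl pH 8.0 with DTNB and 1% DMSO, then BTI (30 mM stock) added. A412 read over 10 min, blank-corrected. IC50 from log[inhibitor] versus % inhibition. Triplicate, mean ± SD.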

Cholinesterase [10] = molecular target: Cholinesterase (Homo sapiens, UniProt P06276); experiment: Inhibition of recombinant human BChE using butyrylthiocholine iodide as substrate preincubated for 10 mins followed by substrate addition and measured for 10 mins by Ellman's method; method in brief: as §3
[11] = Antioxidant activity assessed as trolox equivalent of AAPH radical scavenging activity at 10 uM measured every min for 90 mins by ORAC-FL assay; type: functional
Method in brief: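 ORAC-FL in 75 mM phosphate buffer pH 7.4. Sample and fluorescein (150 nM final) preincubated 15 min at 37 °C, then AAPH (12 mM final) added. Fluorescence (ex 485/em 535 nm) read each minute for 90 min. Net AUC after blank subtraction, converted to Trolox equivalents from a Trolox curve (0.5–8, final; Trolox = 1). Duplicate wells, three independent assays.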

[12] = molecular target: Amyloid-beta precursor protein (Homo sapiens) (UniProt P05067); experiment: Inhibition of amyloid beta (1 to 42) (unknown origin) self-induced aggregation at 50 uM by Thioflavin T based fluorometric assay relative to control
Method in brief: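 Thioflavin T fluorometric assay of Aβ1-42 self-aggregation, with inhibitor and Aβ42 both at 50 (equimolar). Samples dissolved in DMSO. Result given as % inhibition, mean of two independent experiments each run in triplicate.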

[13] = Induction of apoptosis in mouse 3T3 cells assessed as necrotic cells at 10 uM measured after 24 hrs by Annexin V-FITC/propidium iodide staining based flow cytometry (reference value: 0%); type: cell-based; settings: 3t3, 24 h
Method in brief: (§4)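 3T3 fibroblasts exposed to compound for 24 h, with untreated cells as negative control. Cells trypsinized, PBS-washed, stained with Annexin V-FITC and PI by kit protocol, then analysed by flow cytometry. Populations: live (Annexin−/PI−), early apoptotic (Annexin+/PI−), late apoptotic (Annexin+/PI+) and dead (Annexin−/PI+). Percentages given as mean ± SD.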

[14] = Induction of apoptosis in mouse 3T3 cells assessed as late apoptotic cells at 10 uM measured after 24 hrs by Annexin V-FITC/propidium iodide staining based flow cytometry (reference value: 0.1 to 0.13%); type: cell-based; settings: 3t3, 24 h; method in brief: as §4
[15] = Induction of apoptosis in mouse 3T3 cells assessed as viable cells at 10 uM measured after 24 hrs by Annexin V-FITC/propidium iodide staining based flow cytometry (reference value: 98.83 to 99%); type: cell-based; settings: read-out: Activity; method in brief: as §4
[16] = Induction of apoptosis in mouse 3T3 cells assessed as early apoptotic cells at 10 uM measured after 24 hrs by Annexin V-FITC/propidium iodide staining based flow cytometry (Rvb <= 0.97%); type: cell-based; settings: 3t3, 24 h; method in brief: as §4
[17] = Cytotoxicity against mouse 3T3 cells assessed as cell viability at 0.1 uM measured after 24 hrs by MTT assay relative to control; type: cell-based; settings: read-out: Activity
Method in brief: (§5)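 3T3 fibroblasts (ATCC CCL92) grown as adherent monolayers in DMEM with 10% inactivated FBS, 2 mM L-glutamine and penicillin/streptomycin at 37 °C, 5% CO2. Cells exposed to compounds for 24 h. MTT added for 4 h, formazan dissolved in SDS for 24 h, OD read at 570 nm. Viability given as % of untreated OD; at least triplicate, mean ± SD.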

[18] = Cytotoxicity against mouse 3T3 cells assessed as cell viability at 1 uM measured after 24 hrs by MTT assay relative to control; type: cell-based; settings: read-out: Activity; method in brief: as §5
[19] = Cytotoxicity against mouse 3T3 cells assessed as cell viability at 10 uM measured after 24 hrs by MTT assay relative to control; type: cell-based; settings: read-out: Activity; method in brief: as §5
Acetylcholinesterase [20] = molecular target: Acetylcholinesterase (Electrophorus electricus, UniProt O42275); experiment: Inhibition of electric eel AChE using acetylthiocholine iodide as substrate preincubated for 10 mins followed by substrate addition and measured for 10 mins by Ellman's method
Acetylcholinesterase [21] = molecular target: Acetylcholinesterase (Homo sapiens, UniProt P22303); experiment: Inhibition of recombinant human AChE expressed in HEK293 cells using acetylthiocholine iodide as substrate preincubated for 10 mins followed by substrate addition and measured for 10 mins by Ellman's method
Acetylcholinesterase (Homo sapiens, UniProt P22303), sequence (P22303 whole entry): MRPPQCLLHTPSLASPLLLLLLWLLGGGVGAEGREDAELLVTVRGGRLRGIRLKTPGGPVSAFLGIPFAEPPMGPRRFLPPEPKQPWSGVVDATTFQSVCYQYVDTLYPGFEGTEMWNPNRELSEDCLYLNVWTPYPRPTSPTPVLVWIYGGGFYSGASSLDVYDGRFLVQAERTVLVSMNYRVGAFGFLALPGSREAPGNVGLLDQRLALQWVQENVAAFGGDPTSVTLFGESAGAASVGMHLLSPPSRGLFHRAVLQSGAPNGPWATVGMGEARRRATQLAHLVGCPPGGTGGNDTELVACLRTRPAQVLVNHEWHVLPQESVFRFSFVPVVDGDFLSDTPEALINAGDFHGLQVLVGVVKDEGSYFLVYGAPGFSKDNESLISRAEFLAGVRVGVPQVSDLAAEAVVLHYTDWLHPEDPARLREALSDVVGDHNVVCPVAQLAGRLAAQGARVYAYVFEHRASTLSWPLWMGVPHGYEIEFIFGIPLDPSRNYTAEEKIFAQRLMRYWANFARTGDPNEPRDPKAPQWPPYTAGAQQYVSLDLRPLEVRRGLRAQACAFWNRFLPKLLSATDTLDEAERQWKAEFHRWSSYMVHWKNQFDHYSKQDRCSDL

Cholinesterase (Equus caballus), sequence (P81908 whole entry): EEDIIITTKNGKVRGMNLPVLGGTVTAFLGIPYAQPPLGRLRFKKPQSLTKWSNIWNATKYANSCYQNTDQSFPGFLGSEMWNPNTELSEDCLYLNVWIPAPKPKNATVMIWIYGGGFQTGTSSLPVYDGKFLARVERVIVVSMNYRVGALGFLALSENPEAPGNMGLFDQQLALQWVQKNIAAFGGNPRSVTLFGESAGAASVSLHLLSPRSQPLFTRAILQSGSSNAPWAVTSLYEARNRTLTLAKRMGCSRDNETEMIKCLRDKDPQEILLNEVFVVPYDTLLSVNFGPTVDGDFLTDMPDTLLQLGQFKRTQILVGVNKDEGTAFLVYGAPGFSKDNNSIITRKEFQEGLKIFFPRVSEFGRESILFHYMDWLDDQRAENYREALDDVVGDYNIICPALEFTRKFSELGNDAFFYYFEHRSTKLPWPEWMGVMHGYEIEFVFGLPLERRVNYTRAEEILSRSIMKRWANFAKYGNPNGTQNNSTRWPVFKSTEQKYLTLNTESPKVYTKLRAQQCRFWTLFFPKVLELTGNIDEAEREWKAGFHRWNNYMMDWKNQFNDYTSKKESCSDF
Acetylcholinesterase (Electrophorus electricus), sequence (O42275 24-633 limits assumed): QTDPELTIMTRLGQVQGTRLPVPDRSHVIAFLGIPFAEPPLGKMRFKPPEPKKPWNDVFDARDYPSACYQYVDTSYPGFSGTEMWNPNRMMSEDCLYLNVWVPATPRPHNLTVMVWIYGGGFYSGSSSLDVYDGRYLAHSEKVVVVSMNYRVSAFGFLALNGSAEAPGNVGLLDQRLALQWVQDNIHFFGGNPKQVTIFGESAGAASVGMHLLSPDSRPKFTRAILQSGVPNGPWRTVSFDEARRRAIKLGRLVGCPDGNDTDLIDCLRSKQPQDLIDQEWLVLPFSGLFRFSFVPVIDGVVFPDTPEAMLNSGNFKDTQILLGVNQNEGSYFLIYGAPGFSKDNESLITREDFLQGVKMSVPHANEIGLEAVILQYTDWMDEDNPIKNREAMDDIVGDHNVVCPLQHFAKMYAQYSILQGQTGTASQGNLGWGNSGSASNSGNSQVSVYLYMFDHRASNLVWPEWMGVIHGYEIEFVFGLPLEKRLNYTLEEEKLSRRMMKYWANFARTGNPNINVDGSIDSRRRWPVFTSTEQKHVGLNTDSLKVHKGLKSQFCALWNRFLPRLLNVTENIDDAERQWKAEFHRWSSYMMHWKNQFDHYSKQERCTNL
Amyloid-beta precursor protein (Homo sapiens), sequence (P05067 whole entry): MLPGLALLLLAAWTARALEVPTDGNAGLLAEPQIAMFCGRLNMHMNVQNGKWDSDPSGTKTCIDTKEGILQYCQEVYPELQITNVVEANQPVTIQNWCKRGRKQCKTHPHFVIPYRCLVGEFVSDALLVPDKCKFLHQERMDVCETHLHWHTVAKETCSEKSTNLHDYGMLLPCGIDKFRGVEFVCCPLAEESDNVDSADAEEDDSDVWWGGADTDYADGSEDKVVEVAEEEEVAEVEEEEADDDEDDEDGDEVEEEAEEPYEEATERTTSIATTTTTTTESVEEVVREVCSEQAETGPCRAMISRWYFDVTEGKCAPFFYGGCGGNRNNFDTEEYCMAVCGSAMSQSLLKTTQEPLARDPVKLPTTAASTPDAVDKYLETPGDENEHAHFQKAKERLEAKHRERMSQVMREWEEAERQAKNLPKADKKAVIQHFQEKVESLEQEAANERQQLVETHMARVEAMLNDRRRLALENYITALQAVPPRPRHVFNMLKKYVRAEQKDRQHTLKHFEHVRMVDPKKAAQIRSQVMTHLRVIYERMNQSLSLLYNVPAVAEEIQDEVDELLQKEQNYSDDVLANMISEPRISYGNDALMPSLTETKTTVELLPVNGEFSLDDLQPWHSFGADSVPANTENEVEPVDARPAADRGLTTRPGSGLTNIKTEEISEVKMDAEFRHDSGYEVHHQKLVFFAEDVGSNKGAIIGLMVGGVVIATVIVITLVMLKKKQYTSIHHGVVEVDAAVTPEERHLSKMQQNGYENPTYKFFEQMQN
Cholinesterase (Equus caballus, UniProt P81908), sequence (P81908 whole entry): as the sequence (P81908 whole entry) above
Cholinesterase (Homo sapiens, UniProt P06276), sequence (P06276 whole entry): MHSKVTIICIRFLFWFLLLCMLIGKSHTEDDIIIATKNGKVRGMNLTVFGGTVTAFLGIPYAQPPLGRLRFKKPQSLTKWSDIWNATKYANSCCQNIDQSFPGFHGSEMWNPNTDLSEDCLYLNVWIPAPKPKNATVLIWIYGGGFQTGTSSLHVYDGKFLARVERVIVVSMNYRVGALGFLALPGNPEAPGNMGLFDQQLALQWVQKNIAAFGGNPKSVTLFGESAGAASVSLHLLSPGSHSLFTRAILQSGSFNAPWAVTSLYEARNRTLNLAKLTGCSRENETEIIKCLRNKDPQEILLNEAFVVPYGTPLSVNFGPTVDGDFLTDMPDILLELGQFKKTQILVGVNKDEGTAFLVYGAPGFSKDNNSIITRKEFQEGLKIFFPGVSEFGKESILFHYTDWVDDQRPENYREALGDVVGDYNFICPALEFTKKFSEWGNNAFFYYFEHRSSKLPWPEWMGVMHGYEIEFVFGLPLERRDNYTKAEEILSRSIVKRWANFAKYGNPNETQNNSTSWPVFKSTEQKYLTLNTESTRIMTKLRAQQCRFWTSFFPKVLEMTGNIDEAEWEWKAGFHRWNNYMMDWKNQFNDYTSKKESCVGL
Acetylcholinesterase (Electrophorus electricus, UniProt O42275), sequence (O42275 whole entry): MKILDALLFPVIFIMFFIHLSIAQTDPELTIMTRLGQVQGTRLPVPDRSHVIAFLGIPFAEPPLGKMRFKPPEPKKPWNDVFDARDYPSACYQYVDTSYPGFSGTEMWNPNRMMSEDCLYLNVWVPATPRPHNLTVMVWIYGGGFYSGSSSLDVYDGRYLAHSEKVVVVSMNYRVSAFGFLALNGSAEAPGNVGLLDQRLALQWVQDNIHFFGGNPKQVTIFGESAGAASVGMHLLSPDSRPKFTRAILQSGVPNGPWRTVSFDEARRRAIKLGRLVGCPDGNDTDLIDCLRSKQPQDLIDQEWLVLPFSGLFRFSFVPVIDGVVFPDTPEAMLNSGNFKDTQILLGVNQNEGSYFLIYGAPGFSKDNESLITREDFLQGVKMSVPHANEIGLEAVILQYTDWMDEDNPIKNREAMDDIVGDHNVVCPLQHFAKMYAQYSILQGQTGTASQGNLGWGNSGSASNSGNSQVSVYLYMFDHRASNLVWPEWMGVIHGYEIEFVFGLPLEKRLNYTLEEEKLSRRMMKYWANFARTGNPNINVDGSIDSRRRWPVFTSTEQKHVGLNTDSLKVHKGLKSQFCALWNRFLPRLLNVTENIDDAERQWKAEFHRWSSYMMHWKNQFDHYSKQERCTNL

Compound	Activity (Homo sapiens [1]) [%]	Activity (Homo sapiens [2]) [%]	Activity (THP-1 [3])	Activity (THP-1 [4])	Activity (THP-1 [5])	Activity (THP-1 [6])	inhibition [7] [%]	inhibition [8] [%]	Activity [11] [equiv]	inhibition [12] [%]	Activity [13]	Activity [14] [%]	viability at 24 h, 10 µM [15] [%]	Activity [16] [%]	viability at 24 h, 0.1 µM [17] [%]	viability at 24 h, 1 µM [18] [%]	viability at 24 h, 10 µM [19] [%]	other results
COc1cc2c(cc1OC)C(=O)C(CC1CCN(Cc3ccccc3)CC1)C2 (configuration not stated)	95.4	90.2	Active	Active	Active	Active												
Cn1c(=O)sc2cc(NC(=O)CCCCN3CCC(c4ccccc4)CC3)ccc21	98.4	81.5	Active	Active	Active	Active	30	96	2.61	55.6	<= 0.23%	0.33	93.8	1.73	98.9	97.1	93.6	IC50 (Cholinesterase [9]): 2980 nM; IC50 (Cholinesterase [10]): 2560 nM
Cn1c(=O)sc2cc(C(=O)CCN3CCN(Cc4ccccc4)CC3)ccc21			Active	Active	Active	Active	99	< 10	3.7	57.5	0.4%	0.1	98.3	1.03	102	99.3	92.6	IC50 (Acetylcholinesterase [20]): 340 nM; IC50 (Acetylcholinesterase [21]): 460 nM
